Assay results as given in ChEMBL document CHEMBL1138367, “Synthesis and in vivo evaluation of non-hepatotoxic acetaminophen analogs” (Bioorg Med Chem, 2007).
Values belong to the compound of their own block, whether it stands above or below them. The source made the active and inactive calls.

Key:
[1] = tested on: Mus musculus; experiment: Hepatotoxicity in mouse assessed as plasma GPT levels at 3.7 mmol/kg, po after 24 hrs; type: toxicity, organism-based; conditions: in vivo
Summary of the method: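 C57BL/6 mice given a single 3.7 mmol/kg oral dose; plasma GPT measured spectrophotometrically 24 h later and reported as SF units/mL ± SD.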

[2] = tested on: Mus musculus; experiment: Analgesic activity in CD1 mouse assessed as acetic acid-induced writhing at 1 mmol/kg, po after 1 hr; type: functional
Summary of the method: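 Mice fasted overnight, dosed orally by esophageal cannula under brief halothane, 1 mmol/kg; 1 h reading, n = 9–16 per group. Writhing induced by ip 0.4% acetic acid, 10 mL/kg, given 25 min after drug; writhes counted for 10 min starting 5 min after injection. Expressed as % analgesia ± SEM.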

[3] = Drug level in CD1 mouse urine assessed as glucuronate level at 3 mmol/kg, po; type: ADME, tissue-based; conditions: in vivo
Summary of the method: (§1)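 Two-month-old CD-1 mice, fasted overnight, given a single oral 3 mmol/kg dose in Tween 20 under light halothane. Housed two per metabolic cage, with food from 6 h; urine collected on ice over 24 h. After centrifugation and filtration, analysed by HPLC–MS on a C18 column with an ammonium acetate/acetonitrile gradient; UV detection at 280, 254 and 210 nm.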

[4] = Drug level in CD1 mouse urine assessed as 2-{[(4-Hydroxyphenylcarbamoyl)methyl]sulphamoyl}benzoic acid level at 3 mmol/kg, po; type: ADME, tissue-based; conditions: in vivo; summary of the method: as §1
[5] = tested on: HepG2; experiment: Hepatotoxicity against HEPG2 cells after 6 to 8 hrs by tryptan blue exclusion test; type: functional, cell-based; conditions: Homo sapiens
Summary of the method: (§2)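 HEPG-2 cells at 80% confluence were serum-starved 6–8 h (EMEM, 0.5% FBS), then exposed to the compound for 6–8 h at 37 °C. Cell toxicity was assessed by Trypan blue exclusion.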

[6] = Drug level in CD1 mouse urine assessed as unmetabolized fractions at 3 mmol/kg, po; type: ADME, tissue-based; conditions: read-out: Activity; summary of the method: as §1
[7] = tested on: Mus musculus; experiment: Hepatotoxicity in CD1 mouse assessed as hepatic glutathione levels at 6 mmol/kg; type: toxicity, organism-based; conditions: in vivo
Summary of the method: (§3)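 Male CD-1 mice (20–30 g), fasted overnight, received 6 mmol/kg orally by esophageal cannula under brief halothane anesthesia, or vehicle. At 3 h the livers were saline-perfused. Liver was homogenized 5% w/v and kidney 10% w/v in 5% MPA, then centrifuged 3000g for 10 min at 4 C. Supernatant glutathione read colorimetrically. n = 8–12.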

[8] = species: Mus musculus; experiment: Analgesic activity in CD1 mouse by acetic acid-induced writhing test after 30 to 40 mins; type: functional
Summary of the method: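 Overnight-fasted mice given several oral doses by esophageal cannulation under brief halothane. Acetic acid 0.4% (10 mL/kg ip) injected 25 min post-dose; writhes counted over 10 min from 5 min after injection, i.e. 30–40 min after dosing. Percent analgesia vs vehicle; two-way ANOVA with Tukey; ED50 by nonlinear regression.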

[9] = tested on: Mus musculus; experiment: (§4) Toxicity in CD1 mouse assessed as mortality at 6 mmol/kg; type: organism-based; conditions: mouse, in vivo
Summary of the method: (§5)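 CD-1 mice, fasted overnight, given a single oral dose of 6 mmol/kg by esophageal cannula under brief halothane anesthesia. Deaths recorded 24 h after dosing, expressed as a fraction of the group (n = 10).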

[10] = tested on: HepG2; experiment: Activation of CAR in HEPG2 cells at 100 uM by Western blot; type: functional, cell-based; conditions: Homo sapiens
Summary of the method: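 HEPG-2 cells in EMEM/NEAA/10% FBS, 37 °C, 5% CO2; at 80% confluence held 6–8 h in EMEM with 0.5% FBS, then treated at 100 µM for the times indicated. CAR detected by Western blot on cell extracts (15–20 µg protein, 8–16% gel) with human CAR-specific antibody and ECL, then quantified by densitometry.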

[11] = tested on: Mus musculus; experiment: Hepatotoxicity in CD1 mouse assessed as plasma GOT levels at 6 mmol/kg; type: toxicity, organism-based; conditions: in vivo
Summary of the method: (§6)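 CD-1 mice, fasted overnight, dosed orally with 6 mmol/kg by esophageal cannula under brief halothane anesthesia, or vehicle. Blood collected after decapitation at 24 h into heparinized syringes. Plasma spun 3000 rpm for 10 min at 4 C. GPT and GOT activity measured with a spectrophotometric kit. n = 8–12.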

[12] = tested on: HepG2; experiment: Upregulation of Fas-ligand in HEPG2 cells by Western blot; type: functional, cell-based; conditions: Homo sapiens
Summary of the method: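 HEPG-2 cells at 80% confluence, serum-starved 6–8 h (EMEM, 0.5% FBS), then treated with 100 µM for the times indicated at 37 °C. Fas-ligand measured by Western blot on extracts normalised for protein (15–20 µg loaded), Fas-L-specific antibody, ECL detection, densitometric quantitation.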

[13] = species: Mus musculus; experiment: Analgesic activity in CD1 mouse by formalin-induced pain model after 30 mins; type: functional; conditions: for ED50: CD1, 0.5 h
Summary of the method: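 Oral dosing (fasted, halothane, esophageal cannula) 30 min before sc injection of 30 µL 5% buffered formalin into one hind plantar paw. Paw-licking time recorded in 5-min blocks over 90 min; mice habituated to the test box 90 min the day before. Three-way ANOVA (drug × dose × time) with Tukey; ED50 by nonlinear regression.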

[14] = tested on: Mus musculus; experiment: Antiinflammatory activity in CD1 mouse by carrageenan-induced paw edema method; type: functional, organism-based
Summary of the method: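 Male CD-1 mice dosed orally; 30 min later, under halothane, 50 µL 1% lambda-carrageenan in saline was injected into one hind plantar paw. Paw volume was measured by paw volume meter before and 4 h after injection, expressed as % of vehicle controls ± SEM; n = 4–5 per dose. Indomethacin 30 mg/kg po served as positive control.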

[15] = tested on: Mus musculus; experiment: Hepatotoxicity in CD1 mouse assessed as plasma GPT levels at 6 mmol/kg; type: toxicity, organism-based; conditions: in vivo; summary of the method: as §6
[16] = tested on: HepG2; experiment: Induction of apoptosis in HEPG2 cells by Hoechst staining; type: functional, cell-based; conditions: Homo sapiens
Summary of the method: (§7)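 Serum-starved HEPG-2 cells were treated 6–8 h at 37 °C (100 µM). After washing with PBS, cells were stained with Hoechst (2 µM final) for 45 min at 37 °C. Apoptotic cells were detected by confocal fluorescence microscopy.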

[17] = tested on: Mus musculus; experiment: Analgesic activity in CD1 mouse upto 3010 umol/kg by hot plate assay; type: functional, organism-based
Summary of the method: (§8)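 Oral doses given to overnight-fasted mice. Latency to lick the hind paw was recorded on a 54 ± 1 °C hot plate, with a 30 s cut-off assigned to non-responders. Testing was done blind.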

[18] = tested on: Mus musculus; experiment: Hepatotoxicity in CD1 mouse assessed as renal glutathione levels at 6 mmol/kg; type: toxicity, organism-based; conditions: in vivo; summary of the method: as §3
[19] = tested on: Mus musculus; experiment: Analgesic activity in CD1 mouse upto 3010 umol/kg by tail flick test; type: functional, organism-based
Summary of the method: (§9)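 Oral doses given to fasted mice. A focused light beam was aimed at the tail, with intensity set for baseline latencies of 3–4 s; withdrawal latency was recorded by photoelectric cell. Testing was done blind.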

[20] = Drug level in CD1 mouse urine assessed as glucuronate level; type: ADME, tissue-based; conditions: in vivo
[21] = tested on: HepG2; experiment: Hepatotoxicity against HEPG2 cells at 200 uM after 6 to 8 hrs by tryptan blue exclusion test; type: functional, cell-based; conditions: Homo sapiens; summary of the method: as §2
[22] = tested on: Mus musculus; experiment: Hepatotoxicity in CD1 mouse assessed as reduction in hepatic glutathione levels at 6 mmol/kg; type: toxicity, organism-based; conditions: in vivo
Summary of the method: (§10)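 Male CD-1 mice (20–30 g), fasted, given 6 mmol/kg orally; killed 3 h later and livers perfused with heparinized saline. Liver homogenized to 5% w/v and kidney to 10% w/v in 5% MPA, then centrifuged 3000g for 10 min at 4 °C. Glutathione in supernatant measured by colorimetric kit; n = 8–12.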

[23] = tested on: Mus musculus; experiment: Hepatotoxicity in CD1 mouse assessed as reduction in renal glutathione levels at 6 mmol/kg; type: toxicity, organism-based; conditions: in vivo; summary of the method: as §10
[24] = tested on: Mus musculus; experiment: Analgesic activity in CD1 mouse upto 6620 umol/kg by hot plate assay; type: functional, organism-based; summary of the method: as §8
[25] = tested on: Mus musculus; experiment: Analgesic activity in CD1 mouse upto 6620 umol/kg by tail flick test; type: functional, organism-based; summary of the method: as §9
[26] = tested on: Mus musculus; experiment: Hepatotoxicity in CD1 mouse assessed as increased plasma GOT levels at 6 mmol/kg; type: toxicity, organism-based; conditions: in vivo
Summary of the method: (§11)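 Male CD-1 mice (20–30 g), fasted overnight, received 6 mmol/kg orally by esophageal cannula. At 24 h, blood was collected by decapitation into heparinized syringes and plasma obtained by centrifugation at 4 °C. GPT and GOT were determined with a spectrophotometric kit; n = 8–12. Mortality was recorded at 24 h.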

[27] = as §4; type: organism-based; conditions: CD1, mouse, in vivo, 6 mmol/kg; read-out: Activity; summary of the method: as §5
[28] = tested on: Mus musculus; experiment: Hepatotoxicity in CD1 mouse assessed as increased plasma GPT levels at 6 mmol/kg; type: toxicity, organism-based; conditions: in vivo; summary of the method: as §11
[29] = Hepatotoxicity in C57BL/6 mouse; type: toxicity, organism-based; conditions: in vivo
[30] = tested on: HepG2; experiment: Induction of apoptosis in HEPG2 cells at 100 uM after 6 to 8 hrs by Hoechst staining; type: functional, cell-based; conditions: Homo sapiens; summary of the method: as §7
[31] = tested on: HepG2; experiment: Hepatotoxicity against HEPG2 cells at 100 uM after 6 to 8 hrs by tryptan blue exclusion test; type: functional, cell-based; conditions: Homo sapiens; summary of the method: as §2

Structure (SMILES): O=C(CCCCN1C(=O)c2ccccc2S1(=O)=O)Nc1ccc(O)cc1
Activity [1]: 44.16 U/ml
Activity [2]: 32.56%

Activity [3]: 32%
Structure (SMILES): O=C(CN1C(=O)c2ccccc2S1(=O)=O)Nc1ccc(O[C@@H]2O[C@H](C(=O)O)[C@@H](O)[C@H](O)[C@H]2O)cc1

Structure (SMILES): O=C(CCCCCN1C(=O)c2ccccc2S1(=O)=O)Nc1ccc(O)cc1
Activity [1]: 29.52 U/ml
Activity [2]: 53.72%

Activity [4]: 38.6%
Structure (SMILES): O=C(CNS(=O)(=O)c1ccccc1C(=O)O)Nc1ccc(O)cc1

Structure (SMILES): O=C(CCCN1C(=O)c2ccccc2S1(=O)=O)Nc1ccc(O)cc1
Activity [1]: 82.62 U/ml
Activity [2]: 28.9%

Structure (SMILES): O=C(CN1C(=O)c2ccccc2S1(=O)=O)Nc1ccc(O)cc1
Activity [5]: inactive
dose excreted [6]: 0.9%
Activity [7]: Not Active
Activity [8]: Dose-dependent effect
ED50 [8]: 640 µmol/kg
Activity [9]: Not Active
Activity [10]: inactive
Activity [11]: Not Active
Activity [12]: inactive
Activity [13]: Dose-dependent effect
ED50 [13]: 260 µmol/kg
Activity [14]: inactive
Activity [1]: 30.5 U/ml
Activity [15]: Not Active
Activity [2]: 62.42%
Activity [16]: inactive
Activity [17]: inactive
Activity [18]: Not Active
Activity [19]: inactive

Structure (SMILES): O=C(CCN1C(=O)c2ccccc2S1(=O)=O)Nc1ccc(O)cc1
Activity [1]: 28.85 U/ml
Activity [2]: 43.8%

Activity [20]: 23.7%
Structure (SMILES): O=C(CNS(=O)(=O)c1ccccc1C(=O)O)Nc1ccc(O[C@@H]2O[C@H](C(=O)O)[C@@H](O)[C@H](O)[C@H]2O)cc1

Structure (SMILES): CC(=O)Nc1ccc(O)cc1 [ACETAMINOPHEN]
Activity [21]: Active
Activity [22]: Active
Activity [23]: Active
Activity [8]: Dose-dependent effect
ED50 [8]: 1290 µmol/kg
Activity [24]: inactive
Activity [25]: inactive
Activity [26]: Active
mortality [27]: 40%
Activity [10]: Active
Activity [12]: Active
Activity [28]: Active
Activity [13]: Dose-dependent effect
ED50 [13]: 1900 µmol/kg
LD50 [29]: 3700 µmol/kg
Activity [14]: inactive
Activity [30]: Active
Activity [1]: 299.01 U/ml
Activity [31]: Active
Activity [2]: 61.32%
